Test results published in ChEMBL document CHEMBL3994615, “Design, synthesis and antibacterial evaluation of novel pleuromutilin derivatives possessing piperazine linker” (2017).
In brackets after ≈: the same amount, converted by molar mass.

Experiments:
Type in all cases: functional
Staphylococcus aureus [1] = assay: Antibacterial activity against methicillin-resistant Staphylococcus aureus ATCC 43300 after overnight incubation by broth dilution method
Outline: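 CLSI broth dilution MIC in Mueller-Hinton broth. Compounds were dissolved in methanol, diluted in broth, and tested over a two-fold range, with final methanol 1.25% in the top well. Inoculum was colonies in saline after 18–24 h growth at 37 °C in 5% CO2. Plates ran 24 h at 37 °C. MIC was the lowest concentration preventing visible growth. Duplicate wells, drug-free and solvent controls.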

Staphylococcus aureus [2] = assay: Antibacterial activity against Staphylococcus aureus ATCC 29213 after overnight incubation by broth dilution method
Outline: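 CLSI broth microdilution MIC. Compounds dissolved in methanol, diluted to working solution in Mueller-Hinton broth. Strain recovered in broth 18–24 h at 37 °C, 5% CO2; colonies suspended in saline for inoculum. Final test range 0.016–32, plates incubated 24 h at 37 °C. MIC read as the lowest concentration preventing visible growth. Duplicates, with drug-free and solvent-blank columns; final methanol 1.25%.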

Enterococcus faecalis = assay: Antibacterial activity against Enterococcus faecalis ATCC 29212 after overnight incubation by broth dilution method
Outline: (§1)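 CLSI broth microdilution MIC. Compounds dissolved in methanol, diluted to working solution in Brain Heart Infusion broth. Organisms recovered in broth 18–24 h at 37 °C, 5% CO2; inoculum from colonies suspended in saline. Test range 0.016–32 (final), incubated 24 h at 37 °C. MIC taken as the lowest concentration inhibiting visible growth. Run in duplicate with drug-free and solvent-blank columns; final methanol 1.25%.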

Enterococcus faecium = assay: Antibacterial activity against Enterococcus faecium ATCC 35667 after overnight incubation by broth dilution method; outline: as §1
Staphylococcus aureus [3] = assay: Antibacterial activity against methicillin-resistant Staphylococcus aureus ATCC 43300 infected in neutropenic mouse assessed as mouse survival rate at 40 mg/kg, iv administered 1 hr post infection relative to control; conditions: ATCC 43300, iv
Outline: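 Female ICR mice (23–25 g) were made neutropenic with cyclophosphamide ip, 150 mg/kg 4 days and 100 mg/kg 1 day before infection. They were infected ip with 0.5 mL of ~10⁷ CFU/mL MRSA, then given compound iv at 40 mg/kg 1 h post-infection, with tiamulin given the same way as comparator. 10 mice per group; survival recorded.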

| SMILES | MIC (Staphylococcus aureus [1]) [µg/mL] | MIC (Staphylococcus aureus [2]) [µg/mL] | MIC (Enterococcus faecalis) [µg/mL] | MIC (Enterococcus faecium) [µg/mL] | survival at 40 mg/kg (Staphylococcus aureus [3]) [%] |
| --- | --- | --- | --- | --- | --- |
| C=C[C@]1(C)C[C@@H](OC(=O)CN2CCN(C(=O)CN3CCN(c4cccc(C)c4)CC3)CC2)[C@]2(C)[C@H](C)CC[C@]3(CCC(=O)[C@H]32)[C@@H](C)[C@@H]1O | 0.25 (≈ 0.377 µM) | 0.5 (≈ 0.754 µM) | 4 (≈ 6.03 µM) | > 32 |  |
| C=C[C@]1(C)C[C@@H](OC(=O)CN2CCN(C(=O)CN3CCN(c4ccccc4[N+](=O)[O-])CC3)CC2)[C@]2(C)[C@H](C)CC[C@]3(CCC(=O)[C@H]32)[C@@H](C)[C@@H]1O | 0.0625 (≈ 0.0901 µM) | 0.0625 (≈ 0.0901 µM) | 2 (≈ 2.88 µM) | > 32 |  |
| C=C[C@]1(C)C[C@@H](OC(=O)CSCCN(CC)CC)[C@]2(C)[C@H](C)CC[C@]3(CCC(=O)[C@H]32)[C@@H](C)[C@@H]1O [TIAMULIN] | 0.125 (≈ 0.253 µM) | 0.5 (≈ 1.01 µM) | 2 (≈ 4.05 µM) | > 32 | 10 |
| C=C[C@]1(C)C[C@@H](OC(=O)CN2CCN(C(=O)CN3CCN(c4ccc(OC)cc4)CC3)CC2)[C@]2(C)[C@H](C)CC[C@]3(CCC(=O)[C@H]32)[C@@H](C)[C@@H]1O | 0.25 (≈ 0.368 µM) | 0.5 (≈ 0.736 µM) | 2 (≈ 2.95 µM) | > 32 |  |
| C=C[C@]1(C)C[C@@H](OC(=O)CN2CCN(C(=O)CN3CCN(c4ccccc4OC)CC3)CC2)[C@]2(C)[C@H](C)CC[C@]3(CCC(=O)[C@H]32)[C@@H](C)[C@@H]1O | 0.5 (≈ 0.736 µM) | 0.5 (≈ 0.736 µM) | 4 (≈ 5.89 µM) | > 32 |  |
| C=C[C@]1(C)C[C@@H](OC(=O)CN2CCN(C(=O)CN3CCN(c4ccccc4Cl)CC3)CC2)[C@]2(C)[C@H](C)CC[C@]3(CCC(=O)[C@H]32)[C@@H](C)[C@@H]1O | 0.015 (≈ 0.022 µM) | 0.5 (≈ 0.732 µM) | 4 (≈ 5.85 µM) | > 32 |  |
| C=C[C@]1(C)C[C@@H](OC(=O)CN2CCN(C(=O)CN3CCN(C)CC3)CC2)[C@]2(C)[C@H](C)CC[C@]3(CCC(=O)[C@H]32)[C@@H](C)[C@@H]1O | 0.125 (≈ 0.213 µM) | 0.5 (≈ 0.852 µM) | 2 (≈ 3.41 µM) | > 32 |  |
| C=C[C@]1(C)C[C@@H](OC(=O)CN2CCN(C(=O)CN3CCN(c4ccccc4O)CC3)CC2)[C@]2(C)[C@H](C)CC[C@]3(CCC(=O)[C@H]32)[C@@H](C)[C@@H]1O | 0.5 (≈ 0.752 µM) | 1 (≈ 1.5 µM) | 2 (≈ 3.01 µM) | > 32 |  |
| C=C[C@]1(C)C[C@@H](OC(=O)CN2CCN(C(=O)CN3CCN(c4cccc([N+](=O)[O-])c4)CC3)CC2)[C@]2(C)[C@H](C)CC[C@]3(CCC(=O)[C@H]32)[C@@H](C)[C@@H]1O | 0.0625 (≈ 0.0901 µM) | 0.25 (≈ 0.36 µM) | 2 (≈ 2.88 µM) | > 32 |  |
| C=C[C@]1(C)C[C@@H](OC(=O)CN2CCN(C(=O)CN3CCN(c4ccc(Cl)cc4)CC3)CC2)[C@]2(C)[C@H](C)CC[C@]3(CCC(=O)[C@H]32)[C@@H](C)[C@@H]1O | 0.015 (≈ 0.022 µM) | 0.125 (≈ 0.183 µM) | 2 (≈ 2.93 µM) | > 32 | 50 |
| C=C[C@]1(C)C[C@@H](OC(=O)CN2CCN(C(=O)CN3CCN(c4ccccc4)CC3)CC2)[C@]2(C)[C@H](C)CC[C@]3(CCC(=O)[C@H]32)[C@@H](C)[C@@H]1O | 0.125 (≈ 0.193 µM) | 0.25 (≈ 0.385 µM) | 4 (≈ 6.16 µM) | > 32 |  |
| C=C[C@]1(C)C[C@@H](OC(=O)CN2CCN(C(=O)CN3CCN(c4ccc(C)cc4)CC3)CC2)[C@]2(C)[C@H](C)CC[C@]3(CCC(=O)[C@H]32)[C@@H](C)[C@@H]1O | 0.125 (≈ 0.189 µM) | 0.25 (≈ 0.377 µM) | 2 (≈ 3.02 µM) | > 32 |  |
| C=C[C@]1(C)C[C@@H](OC(=O)CN2CCN(C(=O)CN3CCN(c4cccc(O)c4)CC3)CC2)[C@]2(C)[C@H](C)CC[C@]3(CCC(=O)[C@H]32)[C@@H](C)[C@@H]1O | 0.25 (≈ 0.376 µM) | 0.5 (≈ 0.752 µM) | 2 (≈ 3.01 µM) | > 32 |  |
| C=C[C@]1(C)C[C@@H](OC(=O)CO)[C@]2(C)[C@H](C)CC[C@]3(CCC(=O)[C@H]32)[C@@H](C)[C@@H]1O [PLEUROMULIN] | 2 (≈ 5.28 µM) | 8 (≈ 21.1 µM) | 16 (≈ 42.3 µM) | > 32 |  |
| C=C[C@]1(C)C[C@@H](OC(=O)CN2CCN(C(=O)CCl)CC2)[C@]2(C)[C@H](C)CC[C@]3(CCC(=O)[C@H]32)[C@@H](C)[C@@H]1O | > 32 | > 32 | > 32 | > 32 |  |
| C=C[C@]1(C)C[C@@H](OC(=O)CS[C@@H]2C[C@H]3CC[C@@H](C2)N3C)[C@]2(C)[C@H](C)CC[C@]3(CCC(=O)[C@H]32)[C@@H](C)[C@@H]1O [RETAPAMULIN] | 0.0625 (≈ 0.121 µM) | 0.0625 (≈ 0.121 µM) |  | > 32 |  |
| C=C[C@]1(C)C[C@@H](OC(=O)CN2CCN(C(=O)CN3CCN(c4ccc([N+](=O)[O-])cc4)CC3)CC2)[C@]2(C)[C@H](C)CC[C@]3(CCC(=O)[C@H]32)[C@@H](C)[C@@H]1O | 0.015 (≈ 0.0216 µM) | 0.125 (≈ 0.18 µM) | 1 (≈ 1.44 µM) | > 32 |  |
| C=C[C@]1(C)C[C@@H](OC(=O)CSC(C)(C)CNC(=O)[C@H](N)C(C)C)[C@]2(C)[C@H](C)CC[C@]3(CCC(=O)[C@H]32)[C@@H](C)[C@@H]1O [VALNEMULIN] | 0.03 (≈ 0.0531 µM) | 0.125 (≈ 0.221 µM) | 1 (≈ 1.77 µM) | > 32 |  |
| C=C[C@]1(C)C[C@@H](OC(=O)CN2CCN(C(=O)CN3CCN(c4ccccc4C)CC3)CC2)[C@]2(C)[C@H](C)CC[C@]3(CCC(=O)[C@H]32)[C@@H](C)[C@@H]1O | 0.0625 (≈ 0.0943 µM) | 0.25 (≈ 0.377 µM) | 2 (≈ 3.02 µM) | > 32 |  |
| C=C[C@]1(C)C[C@@H](OC(=O)CN2CCN(C(=O)CN3CCN(c4cccc(OC)c4)CC3)CC2)[C@]2(C)[C@H](C)CC[C@]3(CCC(=O)[C@H]32)[C@@H](C)[C@@H]1O | 0.25 (≈ 0.368 µM) | 0.25 (≈ 0.368 µM) | 2 (≈ 2.95 µM) | > 32 |  |
| C=C[C@]1(C)C[C@@H](OC(=O)CN2CCN(C(=O)CN3CCN(c4cccc(Cl)c4)CC3)CC2)[C@]2(C)[C@H](C)CC[C@]3(CCC(=O)[C@H]32)[C@@H](C)[C@@H]1O | 0.03 (≈ 0.0439 µM) | 0.25 (≈ 0.366 µM) | 2 (≈ 2.93 µM) | > 32 |  |
| C=C[C@]1(C)C[C@@H](OC(=O)CN2CCN(C(=O)CN3CCN(c4ccc(O)cc4)CC3)CC2)[C@]2(C)[C@H](C)CC[C@]3(CCC(=O)[C@H]32)[C@@H](C)[C@@H]1O | 1 (≈ 1.5 µM) | 2 (≈ 3.01 µM) | 8 (≈ 12 µM) | > 32 |  |
| C=C[C@]1(C)C[C@@H](OC(=O)CN2CCNCC2)[C@]2(C)[C@H](C)CC[C@]3(CCC(=O)[C@H]32)[C@@H](C)[C@@H]1O | 1 (≈ 2.24 µM) | 2 (≈ 4.48 µM) | 8 (≈ 17.9 µM) | > 32 |  |
